Measurements from ChEMBL document CHEMBL1155454, “The pthaladyns: GTP competitive inhibitors of dynamin I and II GTPase derived from virtual screening” (J Med Chem, 2010).
Active and inactive are the calls of the source. No cut-off for these calls is given here.

What was measured:
[1] = species: Ovis aries; test: Inhibition of sheep brain dynamin 1 at 400 uM after 30 mins by malachite green method
Method in brief: (§1)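 Enzyme was endogenous dynamin I purified from sheep brain. GTPase activity was read by malachite green phosphate detection, with dynamin and lipid levels set for adequate optical response. Inhibition was also scored at single concentrations of 300 or 400 μM.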

[2] = Inhibition of sheep brain dynamin 1 after 30 mins by malachite green method; set-up: species or system Ovis aries; method in brief: as §1
[3] = molecular target: T1, Dynamin-1 (Rattus norvegicus, UniProt P21575); test: Inhibition of dynamin 1-mediated synaptic vesicle endocytosis in Sprague-Dawley rat synaptosomes assessed as uptake of FM 4-64 dye after 30 mins by automated acquisition and analysis system; format: subcellular, Brain
T1 sequence (P21575 whole entry): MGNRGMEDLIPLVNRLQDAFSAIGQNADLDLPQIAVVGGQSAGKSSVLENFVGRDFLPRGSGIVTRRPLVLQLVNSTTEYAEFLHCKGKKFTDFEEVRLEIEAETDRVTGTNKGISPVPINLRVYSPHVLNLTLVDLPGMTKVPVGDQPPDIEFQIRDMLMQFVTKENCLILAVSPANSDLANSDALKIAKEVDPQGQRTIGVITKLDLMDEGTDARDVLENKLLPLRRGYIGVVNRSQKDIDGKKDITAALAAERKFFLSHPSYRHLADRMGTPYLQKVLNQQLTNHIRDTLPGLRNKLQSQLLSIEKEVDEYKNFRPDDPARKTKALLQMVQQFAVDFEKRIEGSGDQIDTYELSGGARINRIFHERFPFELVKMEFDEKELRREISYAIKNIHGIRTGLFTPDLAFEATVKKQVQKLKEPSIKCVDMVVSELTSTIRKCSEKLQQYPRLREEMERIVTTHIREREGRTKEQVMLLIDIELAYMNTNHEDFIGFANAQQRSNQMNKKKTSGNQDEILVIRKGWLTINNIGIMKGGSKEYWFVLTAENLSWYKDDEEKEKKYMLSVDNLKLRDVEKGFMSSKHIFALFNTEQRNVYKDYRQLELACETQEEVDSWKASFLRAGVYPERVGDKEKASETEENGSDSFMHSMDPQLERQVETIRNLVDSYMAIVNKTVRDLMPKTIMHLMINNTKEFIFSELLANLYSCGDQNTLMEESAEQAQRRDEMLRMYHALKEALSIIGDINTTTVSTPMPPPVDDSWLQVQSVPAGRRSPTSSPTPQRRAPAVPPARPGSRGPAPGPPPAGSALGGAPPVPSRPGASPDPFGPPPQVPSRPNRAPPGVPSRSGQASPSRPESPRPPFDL
Method in brief: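 Rat brain nerve terminals (isolated synaptosomes) used for synaptic vesicle endocytosis. Endocytosis was tracked as change in uptake of the styryl dye FM4-64, an endocytic marker.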

[4] = molecular target: T2, Dynamin-2 (Homo sapiens, UniProt P50570); test: Inhibition of dynamin 2-mediated receptor-induced endocytosis in human U2OS cells assessed as uptake of Tf-TxR dye after 30 mins by automated acquisition and analysis system; format: cell-based
T2 sequence (P50570 whole entry): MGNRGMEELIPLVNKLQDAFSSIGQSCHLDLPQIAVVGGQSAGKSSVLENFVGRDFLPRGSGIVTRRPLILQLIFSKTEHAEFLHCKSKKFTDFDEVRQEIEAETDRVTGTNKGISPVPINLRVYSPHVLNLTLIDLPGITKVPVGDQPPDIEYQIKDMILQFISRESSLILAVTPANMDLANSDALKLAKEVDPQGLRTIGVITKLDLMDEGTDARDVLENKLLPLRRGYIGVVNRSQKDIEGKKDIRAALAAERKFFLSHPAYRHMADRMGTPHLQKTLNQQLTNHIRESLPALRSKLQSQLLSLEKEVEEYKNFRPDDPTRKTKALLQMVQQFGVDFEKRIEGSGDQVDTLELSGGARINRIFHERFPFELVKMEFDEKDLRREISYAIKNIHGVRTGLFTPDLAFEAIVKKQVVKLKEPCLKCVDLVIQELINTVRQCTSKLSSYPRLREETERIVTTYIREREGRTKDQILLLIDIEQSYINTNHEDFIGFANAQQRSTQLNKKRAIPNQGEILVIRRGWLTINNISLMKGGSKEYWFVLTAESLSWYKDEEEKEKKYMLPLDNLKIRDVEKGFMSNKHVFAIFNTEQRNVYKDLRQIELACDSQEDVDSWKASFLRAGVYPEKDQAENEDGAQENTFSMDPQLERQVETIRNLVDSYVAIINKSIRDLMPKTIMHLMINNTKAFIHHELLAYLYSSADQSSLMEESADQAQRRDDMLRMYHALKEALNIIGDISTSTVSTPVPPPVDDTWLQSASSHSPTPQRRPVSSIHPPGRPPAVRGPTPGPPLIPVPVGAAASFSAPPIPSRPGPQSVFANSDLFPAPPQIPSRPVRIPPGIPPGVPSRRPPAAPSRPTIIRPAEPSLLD

[5] = molecular target: T2, Dynamin-2; test: Inhibition of recombinant dynamin 2 expressed in Sf9 cells after 30 mins by malachite green method
[6] = species: Ovis aries; test: Inhibition of sheep brain dynamin 1 at 300 uM after 30 mins by malachite green method; method in brief: as §1
[7] = species: Ovis aries; test: Competitive inhibition of dynamin 1 from sheep brain at 14 to 19 uM by Lineweaver-Burke plot
Method in brief: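 Dynamin I GTPase purified from sheep brain, read by malachite green phosphate release. Michaelis-Menten kinetics with inhibitor at 14, 15, 16, 17, 18 and 19 μM and Mg2+·GTP substrate at 60-200 μM. Double-reciprocal (Lineweaver-Burke) plot of reaction velocity against substrate. Four independent experiments, each in triplicate; mean ± SEM.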

SMILES | inhibition [1] | IC50 [2] | other results
O=C(Nc1cc(Cl)ccc1C(=O)O)c1ccc2c(c1)C(=O)N(C1CCCc3ccccc31)C2=O (centres undefined) | inactive | – | –
O=C(O)c1ccc(N2C(=O)c3ccc(C(=O)Nc4cc(Cl)ccc4C(=O)O)cc3C2=O)cc1 | – | 95 µM | –
O=C(Nc1cc(Cl)ccc1C(=O)O)c1ccc2c(c1)C(=O)N(c1ccccc1O)C2=O | – | 61 µM | IC50 ([3]; read-out: IC50): 119 µM
CSc1ccc(N2C(=O)c3ccc(C(=O)Nc4cc(Cl)ccc4C(=O)O)cc3C2=O)cc1 | inactive | – | –
O=C(Nc1cc(Cl)ccc1C(=O)O)c1ccc2c(c1)C(=O)N(c1ccccc1C(=O)O)C2=O | – | 184 µM | –
O=C(Nc1cc(Cl)ccc1C(=O)O)c1ccc2c(c1)C(=O)N(CCCCc1ccccc1)C2=O | inactive | – | –
O=C(Nc1cc(Cl)ccc1C(=O)O)c1ccc2c(c1)C(=O)N(Cc1cccnc1)C2=O | – | 84 µM | –
Cc1cccc(C)c1N1C(=O)c2ccc(C(=O)Nc3cc(Cl)ccc3C(=O)O)cc2C1=O | inactive | – | –
O=C(Nc1cc(Cl)ccc1C(=O)O)c1ccc2c(c1)C(=O)N(c1ccccc1CO)C2=O | inactive | – | –
O=C(O)CCc1ccc(N2C(=O)c3ccc(C(=O)Nc4cc(Cl)ccc4C(=O)O)cc3C2=O)cc1 | – | 104 µM | –
COc1ccc(N2C(=O)c3ccc(C(=O)Nc4cc(Cl)ccc4C(=O)O)cc3C2=O)cc1 | – | 78 µM | –
O=C(Nc1cc(Cl)ccc1C(=O)O)c1ccc2c(c1)C(=O)N(c1ccc(O)cc1)C2=O | – | 39.8 µM | IC50 [3]: Not Active; IC50 [4]: Not Active; IC50 [5]: 114 µM
Nc1ccccc1N1C(=O)c2ccc(C(=O)Nc3cc(Cl)ccc3C(=O)O)cc2C1=O | – | 311 µM | –
O=C(Nc1cc(Cl)ccc1C(=O)O)c1ccc2c(c1)C(=O)N(Cc1ccccc1)C2=O | inactive | – | –
Nc1ccc(N2C(=O)c3ccc(C(=O)Nc4cc(Cl)ccc4C(=O)O)cc3C2=O)cc1 | inactive | – | –
COc1ccc(CN2C(=O)c3ccc(C(=O)Nc4cc(Cl)ccc4C(=O)O)cc3C2=O)cc1 | inactive | – | –

SMILES | inhibition [1] | IC50 [2] | other results
O=C(Nc1cc(Cl)ccc1C(=O)O)c1ccc2c(c1)C(=O)N(c1cccc3ccccc13)C2=O | inactive | – | –
O=C(Nc1cc(Cl)ccc1C(=O)O)c1ccc2c(c1)C(=O)N(c1ccccc1-c1ccccc1)C2=O | 40% | > 400 µM | –
O=C(Nc1cc(Cl)ccc1C(=O)O)c1ccc2c(c1)C(=O)N(c1ccccc1)C2=O | inactive | – | –
O=C(Nc1cc(Cl)ccc1C(=O)O)c1ccc2c(c1)C(=O)N(CCc1ccccc1)C2=O | inactive | – | –
O=C(Nc1cc(Cl)ccc1C(=O)O)c1ccc2c(c1)C(=O)N(c1ccc(CO)cc1)C2=O | – | 4.58 µM | IC50 ([3]; read-out: IC50): 690 µM
O=C(Nc1cc(Cl)ccc1C(=O)O)c1ccc2c(c1)C(=O)N(c1cccc(CO)c1)C2=O | – | 111 µM | –
O=C(Nc1cc(Cl)ccc1C(=O)O)c1ccc2c(c1)C(=O)N(c1ccc([N+](=O)[O-])cc1)C2=O | – | 16.6 µM | –
CCOC(=O)c1ccc(N2C(=O)c3ccc(C(=O)Nc4cc(Cl)ccc4C(=O)O)cc3C2=O)cc1 | – | – | inhibition [6]: 50%
O=C(Nc1cc(Cl)ccc1C(=O)O)c1ccc2c(c1)C(=O)N(c1ccc(C(=O)O)c(O)c1)C2=O | – | 267 µM | –
O=C(Nc1cc(Cl)ccc1C(=O)O)c1ccc2c(c1)C(=O)N(c1cccc(O)c1)C2=O | inactive | – | –
COc1cccc(N2C(=O)c3ccc(C(=O)Nc4cc(Cl)ccc4C(=O)O)cc3C2=O)c1 | inactive | – | –
CC(C)(C)c1ccc(N2C(=O)c3ccc(C(=O)Nc4cc(Cl)ccc4C(=O)O)cc3C2=O)cc1 | – | 112 µM | –
O=C(O)Cc1ccc(N2C(=O)c3ccc(C(=O)Nc4cc(Cl)ccc4C(=O)O)cc3C2=O)cc1 | – | 95.5 µM | –
O=C(Nc1cc(Cl)ccc1C(=O)O)c1ccc2c(c1)C(=O)N(c1cccc([N+](=O)[O-])c1)C2=O | – | 17.4 µM | IC50 ([3]; read-out: IC50): 12.9 µM; Activity [7]: Active
Nc1cccc(N2C(=O)c3ccc(C(=O)Nc4cc(Cl)ccc4C(=O)O)cc3C2=O)c1 | – | 94 µM | –
